Assay results from ChEMBL document CHEMBL1147981, “Small molecule activators of SIRT1 as therapeutics for the treatment of type 2 diabetes” (Nature, 2007).
pEC50: −log10 of the molar value. Calls of active or inactive are those of the source. The calls are words filed in the database; no cut-off is given here.

Legend:
Mus musculus [1] = species: Mus musculus; experiment: Reduction of insulin level in chow-fed C57BL/6 mouse; assay type: functional, organism-based
Mus musculus [2] = experiment: Reduction of blood glucose level in diabetic Lep ob/ob mouse model at 1000 mg/kg, po after 3 weeks; assay type: functional, organism-based; set-up: dose 1000 mg/kg
Summary of the method: (§1)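 ob/ob mice received at 6 weeks, kept on 60%-fat diet from at least one week before study; ~40-45 g; grouped by body weight and glucose; once-daily oral gavage in 2% HPMC + 0.2% DOSS. One-way ANOVA with Dunnett's test vs control, p<0.05.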

Mus musculus [3] = experiment: Reduction of blood glucose level in DIO C57BL/6 mouse model at 500 mg/kg, po after 4 weeks; assay type: functional, organism-based; set-up: dose 500 mg/kg
Summary of the method: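 Male C57BL/6 mice, started at nine weeks, fed 60%-fat diet until mean weight ~40 g; 6-10 per group; once-daily oral gavage in 2% HPMC + 0.2% DOSS. Fed glucose at 2, 4, 6, 8, 10 weeks; IPGTT after 5 weeks; ITT after 10 weeks. One-way ANOVA with Dunnett's test vs control, p<0.05.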

[4] = biological target: T1, NAD-dependent protein deacetylase sirtuin-1 (Homo sapiens) (UniProt Q96EB6); experiment: Activation of human SIRT1 assessed as decrease in Km of enzyme for acetylated peptide substrate by mass spectrometry assay
T1 sequence (whole entry): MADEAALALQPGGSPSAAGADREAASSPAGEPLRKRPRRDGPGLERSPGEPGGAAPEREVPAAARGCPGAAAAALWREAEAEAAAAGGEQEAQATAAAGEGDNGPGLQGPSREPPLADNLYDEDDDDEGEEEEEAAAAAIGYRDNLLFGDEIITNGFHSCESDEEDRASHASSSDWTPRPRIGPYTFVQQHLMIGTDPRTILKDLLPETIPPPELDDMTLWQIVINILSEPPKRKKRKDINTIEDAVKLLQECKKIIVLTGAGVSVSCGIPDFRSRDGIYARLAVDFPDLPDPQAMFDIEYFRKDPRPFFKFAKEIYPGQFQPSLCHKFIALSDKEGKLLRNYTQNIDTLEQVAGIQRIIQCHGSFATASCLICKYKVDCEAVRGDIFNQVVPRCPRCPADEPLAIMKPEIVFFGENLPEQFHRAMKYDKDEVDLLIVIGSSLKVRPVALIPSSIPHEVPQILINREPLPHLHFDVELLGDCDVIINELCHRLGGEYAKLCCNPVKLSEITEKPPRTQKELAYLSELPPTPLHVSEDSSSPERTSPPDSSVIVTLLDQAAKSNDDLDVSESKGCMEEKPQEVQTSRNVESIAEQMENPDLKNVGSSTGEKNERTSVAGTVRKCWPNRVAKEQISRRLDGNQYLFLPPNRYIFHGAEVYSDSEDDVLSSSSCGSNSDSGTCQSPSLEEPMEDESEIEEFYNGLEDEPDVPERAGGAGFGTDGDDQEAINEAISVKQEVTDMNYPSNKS

Mus musculus [5] = experiment: Effect on body weight in diabetic Lep ob/ob mouse model at 1000 mg/kg, po; assay type: functional, organism-based; set-up: dose 1000 mg/kg; summary of the method: as §1
[6] = biological target: T1, NAD-dependent protein deacetylase sirtuin-1 (Homo sapiens); experiment: Activation of human SIRT1-D (219-664) construct by mass spectrometry assay relative to control
[7] = biological target: T1, NAD-dependent protein deacetylase sirtuin-1 (Homo sapiens); experiment: Activation of human SIRT1-F (230-664) construct by mass spectrometry assay relative to control
[8] = biological target: T1, NAD-dependent protein deacetylase sirtuin-1 (Homo sapiens); experiment: Activation of human SIRT1-G (235-664) construct by mass spectrometry assay relative to control
[9] = biological target: T1, NAD-dependent protein deacetylase sirtuin-1 (Homo sapiens); experiment: Activation of human SIRT1-H (240-664) construct by mass spectrometry assay relative to control
[10] = biological target: T1, NAD-dependent protein deacetylase sirtuin-1 (Homo sapiens); experiment: Activation of human SIRT1 expressed in Escherichia coli BL21 by mass spectrometry assay
[11] = biological target: T2, NAD-dependent protein deacetylase sirtuin-2 (Homo sapiens, UniProt Q8IXJ6); experiment: Activation of SIRT2 by mass spectrometry assay
T2 sequence (Q8IXJ6 whole entry): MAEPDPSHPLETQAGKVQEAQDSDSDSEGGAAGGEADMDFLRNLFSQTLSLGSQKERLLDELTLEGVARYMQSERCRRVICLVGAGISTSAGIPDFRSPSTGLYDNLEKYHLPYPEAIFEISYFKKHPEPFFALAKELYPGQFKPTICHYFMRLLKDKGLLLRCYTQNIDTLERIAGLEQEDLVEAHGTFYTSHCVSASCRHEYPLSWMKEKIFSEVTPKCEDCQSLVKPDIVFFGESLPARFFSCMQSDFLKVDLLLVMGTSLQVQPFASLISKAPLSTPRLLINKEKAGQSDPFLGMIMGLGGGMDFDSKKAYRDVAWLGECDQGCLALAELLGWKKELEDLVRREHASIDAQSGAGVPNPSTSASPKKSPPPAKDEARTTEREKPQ

[12] = biological target: T3, NAD-dependent protein deacetylase sirtuin-3, mitochondrial (Homo sapiens, UniProt Q9NTG7); experiment: Activation of SIRT3 by mass spectrometry assay
T3 sequence (Q9NTG7 whole entry): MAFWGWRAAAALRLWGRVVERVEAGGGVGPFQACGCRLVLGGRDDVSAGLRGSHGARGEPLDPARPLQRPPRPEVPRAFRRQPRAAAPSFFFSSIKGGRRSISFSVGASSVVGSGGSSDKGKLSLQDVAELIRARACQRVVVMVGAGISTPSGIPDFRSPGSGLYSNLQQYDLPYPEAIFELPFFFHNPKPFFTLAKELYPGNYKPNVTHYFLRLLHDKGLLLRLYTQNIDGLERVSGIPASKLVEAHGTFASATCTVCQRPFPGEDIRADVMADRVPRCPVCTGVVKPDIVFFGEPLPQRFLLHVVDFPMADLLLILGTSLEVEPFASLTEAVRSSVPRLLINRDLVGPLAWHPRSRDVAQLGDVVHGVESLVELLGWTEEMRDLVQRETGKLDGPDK

[13] = biological target: T1, NAD-dependent protein deacetylase sirtuin-1 (Homo sapiens); experiment: Activation of SIRT1 in human U2OS cells assessed as decrease in p53 deacetylation level at 100 uM; assay type: cell-based
Summary of the method: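 U-2 OS cells plated at 1.5 X 10⁴ cells/well; compounds (DMSO) added after 24 h, then doxorubicin (1 μg/ml final) to induce p53. Replicate plates were co-treated with a SIRT1-specific inhibitor. Cells were fixed, permeabilized and immunostained for Ac-Lys382-p53 and beta-tubulin, with infrared scanning. Signals were background-corrected, normalized to tubulin, then to vehicle (% acetylated p53).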

[14] = biological target: T1, NAD-dependent protein deacetylase sirtuin-1 (Homo sapiens); experiment: Activation of human SIRT1-A (156-664) construct by mass spectrometry assay relative to control
[15] = biological target: T1, NAD-dependent protein deacetylase sirtuin-1 (Homo sapiens); experiment: Activation of human SIRT1-B (172-664) construct by mass spectrometry assay relative to control
[16] = biological target: T1, NAD-dependent protein deacetylase sirtuin-1 (Homo sapiens); experiment: Activation of human SIRT1-C construct by mass spectrometry assay relative to control
[17] = biological target: T1, NAD-dependent protein deacetylase sirtuin-1 (Homo sapiens); experiment: Activation of human SIRT1-E (225-664) construct by mass spectrometry assay relative to control

Activity [4]: Active
Activity [6]: 1.3
Activity [7]: 1.1
Activity [8]: 1.2
Activity [9]: 1.2
Activity [10]: 201%
pEC50 [11]: < 3.52
pEC50 [12]: < 3.52
Activity [13]: Active
Activity [14]: 1.8
Activity [15]: 1.7
Activity [16]: 1.9
Activity [17]: 1.3
Structure (SMILES): Oc1ccc(/C=C/c2cc(O)cc(O)c2)cc1 [RESVERATROL]
Activity (Mus musculus [1]): Active
Activity (Mus musculus [2]): Active
Activity (Mus musculus [3]): Active
Activity (Mus musculus [5]): inactive
